High-throughput results as filed in PubChem BioAssay.
procasp7 counter: procaspase-7 activators, primary screen, counter-screen for procaspase-3 activator project, biochemical, absorbance, HTS, human; Caspase-7 (Homo sapiens), P55210; recombinant procaspase-7, Ac-DEVD-pNA absorbance 405 nm; D23A/D198A/D206A triple mutant, cannot self-cleave; scale: DMSO 0, 5 µM enzyme 100; activation, % at 8.5 µM; actives 0.093% (n = 330,000); AID 463210, 2010;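 active = percent activation above the screen-wide mean plus 3 SD, cut at about 25% in these data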
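Replicates: singlicate. Assay system: Procaspase-7 triple mutant (PC-7 D3A). Signal: 405 nm absorbance of p-nitroaniline. Times: 1 h preincubation, 2 h reaction. Buffer or medium: Zinc-free HEPES pH 7.4 with 300 mM NaCl, 0.01% Triton X-100. Also added: DEVD-pNA substrate. Benchmarks: DMSO wells as 0%, DMSO with 5 µM added PC-7 as 100%.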
HGIII-sPLA2 inh: human group III sPLA2 inhibitors, primary screen, biochemical, QFRET, BODIPY PC-A2 liposome substrate; QFRET BODIPY PC-A2 liposome hydrolysis, fluorescence; inhibition, % at 12.2 µM; actives 0.56% (n = 370,000);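 active = inhibition above mean plus 3 SD of compounds lying within the high and low control bounds, cut at about 19% in these data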;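 also: 0% = median of test compound wells and 100% = no enzyme DMSO wells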
Target sequence (Q9NZ20 whole entry, looked up): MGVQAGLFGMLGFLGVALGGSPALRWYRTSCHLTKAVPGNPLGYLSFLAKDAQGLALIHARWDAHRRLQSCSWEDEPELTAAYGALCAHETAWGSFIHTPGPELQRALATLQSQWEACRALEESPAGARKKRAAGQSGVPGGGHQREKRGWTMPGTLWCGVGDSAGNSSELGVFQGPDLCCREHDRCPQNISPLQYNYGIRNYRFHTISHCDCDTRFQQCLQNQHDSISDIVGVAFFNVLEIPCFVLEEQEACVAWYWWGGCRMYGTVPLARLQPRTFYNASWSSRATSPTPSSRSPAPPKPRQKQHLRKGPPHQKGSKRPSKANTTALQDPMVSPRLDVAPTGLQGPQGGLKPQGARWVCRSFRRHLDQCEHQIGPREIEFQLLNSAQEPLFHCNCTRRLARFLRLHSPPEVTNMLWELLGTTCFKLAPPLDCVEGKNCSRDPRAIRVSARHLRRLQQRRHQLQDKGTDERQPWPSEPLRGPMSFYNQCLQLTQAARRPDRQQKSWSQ
PLCb3 inh: human PLC-beta3 inhibitors, primary screen, biochemical, fluorescence; actives 0.18% (n = 370,000); AID 720704, 2013; inhibition, % at 12.2 µM; 1-phosphatidylinositol 4,5-bisphosphate phosphodiesterase beta-3 (Homo sapiens), Q01970; Purified PLC-beta3, fluorogenic substrate;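 also: 0% = median of compound wells on plate and 100% = full blocker control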
procasp3 activ: activators of human procaspase-3 D3A mutant, primary screen, biochemical, absorbance, PC-3 D3A mutant, single concentration. Caspase-3 (Homo sapiens), P42574. recombinant procaspase-3 D3A, Ac-DEVD-pNA absorbance 405 nm. activation, % at 8.5 µM. actives 0.11% (n = 330,000). AID 463141, 2010;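 active = activation above the mean of all tested compounds plus 3 SD, cut at about 21% in these data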;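 also: 0% = DMSO alone and 100% = DMSO wells spiked with extra 5 µM PC-3 D3A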
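Assay system – Procaspase-3 D3A mutant, all three cleavage aspartates alanine · Controls – DMSO-only low control, 5 µM PC-3 D3A high control · Schedule – 1 h compound preincubation, 2 h substrate hydrolysis at 25 °C · Signal – 405 nm absorbance of p-nitroaniline, reads at 0 and 120 min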
PLC-gamma1 inh: PLC-gamma1 enzyme inhibitors, primary screen, biochemical, fluorescence, purified enzyme. 1-phosphatidylinositol 4,5-bisphosphate phosphodiesterase gamma-1 (Homo sapiens), P19174. fluorogenic substrate. inhibition, % at 12.2 µM. actives 0.84% (n = 370,000); in the data active = inhibition above about 9.5%
PLCg1 ctr: PLC-gamma1 enzyme inhibitors, counter-screen for PLC-beta3 inhibitor project, biochemical, fluorescence. shares compounds with PLC-gamma1 inh. purified PLC-gamma1, fluorogenic substrate. inhibition, % at 12.3 µM. actives 3.1% (n = 3,300). AID 743258, 2014; in the data active = inhibition above about 9.5%
PLCb3 confirm: PLC-beta3 inhibitor confirmation, biochemical, fluorescence, purified enzyme | shares compounds with PLC-gamma1 inh | fluorogenic substrate fluorescence | inhibition, % at 12.3 µM | actives 1% (n = 3,300)
* = called active by the depositor; i = inactive; . = no result shown. Rows were chosen to be rich in hits. Some 1.6% of all compounds tested hit in one or more screens of this group. Rule as the data show it, unless noted: active = inhibition above about 11%; inactive = the rest.

SMILES	procasp7 counter	HGIII-sPLA2 inh	PLCb3 inh	procasp3 activ	PLC-gamma1 inh	PLCg1 ctr	PLCb3 confirm
Cc1ccc(S(=O)(=O)Oc2cccc([N+](=O)[O-])c2)cc1	.	5.8	-0.8	.	3.5	.	.
O=C(O)CCCN1C(=O)/C(=C\c2ccco2)SC1=S	.	-40.0	-8.1	.	14.6*	23.1*	-5.1
N#Cc1ccc(C23CC4(C2)[C@H](CN(Cc2ccc(-c5ccccc5)cc2)[C@@H]4c2ccccc2)C3c2ccc(Cl)nc2)cc1 (stereo partly specified)	0.9	4.9	2.8	3.4	13.0*	-9.9	-14.8
Cc1cn(CC(=O)NCCNc2ccc([N+](=O)[O-])cn2)c(=O)[nH]c1=O	.	4.0	4.2	.	0.1	.	.
CN(C)c1ccc(CNC(=O)C2CCC(CNc3c(N4CCCCC4)c(=O)c3=O)CC2)cc1 (stereo unspecified)	1.1	6.5	-4.0	-5.4	3.9	.	.
Cc1ccc(Cn2nnc3c(=O)[nH]c(C4CCN(C(=O)Cc5cccs5)CC4)nc32)cc1	-3.8	-14.6	3.9	8.1	5.7	.	.
Cc1cccc(NC(=S)N2CCN(c3ccccn3)CC2)c1	4.0	12.2	3.6	-0.8	3.8	.	.
CCOC(=O)CSc1nc2ccccc2c(=O)n1CC1CCC(C(=O)NCc2ccco2)CC1 (stereo unspecified)	-6.3	13.8	4.1	3.0	10.0*	-2.2	-3.8
COc1ccc(C)cc1S(=O)(=O)Nc1ccccc1C	-2.3	-12.3	10.0	6.7	11.4*	-5.8	-4.2
O=C(CCC(=O)N1CCCc2ccccc21)N1CCN(S(=O)(=O)c2ccccc2)CC1	-0.3	7.7	9.5	-2.9	10.6*	-6.0	-4.4
CC(C)C(NC(=O)OCc1ccccc1)C(=O)NCC(=O)OC(C)(C)C (stereo unspecified)	4.3	10.3	15.1*	2.6	2.3	8.4	2.7
CNC[C@@H](Cc1ccccc1)NC[C@@H](CC1CCCCC1)NCCCc1ccccc1	-0.1	16.1	6.3	3.8	12.8*	0.7	1.3
O=C(NNS(=O)(=O)c1ccc(Cl)cc1)c1ccc(S(=O)(=O)N2CCCCC2)cc1	-7.8	-31.3	11.1*	-9.7	5.0	-4.1	-6.1
COc1cccc(C(c2c(C)[nH]n(-c3ccccc3)c2=O)c2c(C)[nH]n(-c3ccccc3)c2=O)c1O	16.9	3.3	-1.1	-0.9	24.8*	-7.4	-7.1
CCCCN(C)Cc1c(O)ccc2c(=O)c(-c3ccccc3OC)coc12	-2.8	2.3	i	-7.7	i	.	.
Cc1cccnc1NC(=O)C1CCCN(S(=O)(=O)c2ccc3c(c2)oc(=O)n3C)C1 (stereo unspecified)	5.5	2.4	3.8	2.7	2.7	.	.
CC(=O)Nc1ccc(S(=O)(=O)NCC2CCC(C(=O)N3CCCCC3)CC2)cc1 (stereo unspecified)	12.7	8.0	-7.5	0.3	9.9*	-3.7	-3.0
CCN(C(=O)c1ccc(NC(=O)Cc2ccccc2)cc1)c1ccccc1	.	-13.0	-2.8	.	-1.1	.	.
CC(=O)c1ccc(S(=O)(=O)N2CCCc3ccccc32)cc1	1.1	-8.4	-1.3	9.3	7.3	.	.
CC(=O)Nc1ccc2nc(SCC(=O)NCCOc3ccccc3)sc2c1	-8.8	-0.6	-0.6	-4.2	6.7	.	.
CC(C)CCNC(=O)c1cc(S(=O)(=O)N2CCC3(CC2)OCCO3)ccc1F	.	1.4	4.6	.	2.2	.	.
CC(CC(=O)Nc1ccc2c(c1)c(=O)n(C)n2-c1ccccc1F)c1ccccc1 (stereo unspecified)	.	-1.5	-305.5	.	-224.2	.	.
Cc1ccc(-n2c(SCC(=O)Nc3ccc(N4CCOCC4)cc3)nc3ccccc3c2=O)cc1	7.0	16.9	-5.0	-1.8	2.7	.	.
CCOC(=O)CC1C(=O)NCCN1C(=O)c1ccc(Cl)cc1Cl (stereo unspecified)	-8.6	3.2	2.0	-0.5	16.6*	-1.9	0.6
COC(=O)NCc1ccc(Cl)c(Cl)c1	0.6	10.3	2.2	-5.1	11.6*	-7.5	-2.8
SMILES	procasp7 counter	HGIII-sPLA2 inh	PLCb3 inh	procasp3 activ	PLC-gamma1 inh	PLCg1 ctr	PLCb3 confirm
C/C=C/C(=O)N1CCC(C(=O)NCC2COc3ccccc3O2)CC1 (stereo unspecified)	.	6.4	4.0	.	3.1	.	.
CCOc1ccc(CC2S/C(=N/c3ccccn3)NC2=O)cc1 (stereo unspecified)	-5.8	-7.1	-0.6	-0.6	11.0*	-7.2	-5.2
Cc1cc(C)nc(SCc2ccc(C(=O)N/N=C/c3ccco3)cc2)n1	7.2	-3.7	-3.5	2.3	0.9	.	.
Cc1ccccc1NC(=O)Nc1ccc(C(F)(F)F)cc1	3.4	4.5	12.0*	11.5	12.7*	0.5	1.5
NC(=O)c1cc(S(=O)(=O)NCCc2ccc(Cl)cc2)cs1	0.8	-5.9	-6.2	14.0	12.0*	-6.3	-4.5
CCOC(=O)c1cccc(S(=O)(=O)N2CCCC2)c1	-2.2	9.0	9.3	3.9	10.3*	-7.6	-1.4
CN1CCN(C(=S)Nc2ccc(Cl)cc2Cl)CC1	-5.3	1.0	2.4	-1.6	10.4*	-0.4	2.8
CC(C)N1CC(O)=C(c2nc3ccccc3[nH]2)C1=N	-5.8	9.3	-15.5	-2.6	-4.7	.	.
COC(C/C=C\C(=O)[C@@H](C)OCc1ccccc1)OC	12.5	.	.	-4.5	.	.	.
O=C(N/C(=C/c1ccccc1)C(=O)N1CCCCC1)c1ccccc1	-1.0	1.1	-6.5	1.1	0.4	.	.
CCn1c(CNC(=O)COc2ccc(C(C)C)cc2)nnc1SCC(=O)Nc1ccc(F)cc1	-1.5	-9.5	1.9	6.9	1.6	.	.
Cc1ccc(OCc2cc(C(=O)N(C)CCc3nc4ccccc4[nH]3)no2)cc1C	.	-20.1	-8.7	.	-2.7	.	.
CCn1c(COc2ccccc2C)nnc1SCC(=O)N1CCCCC1	-3.7	4.7	1.3	8.1	14.3*	-3.1	-2.4
Cc1ccccc1CSc1n[nH]c(NS(=O)(=O)c2ccccc2)n1	-4.3	-3.1	5.0	-1.5	10.4*	5.6	1.0
O=C(NCCCN1CCC(Cc2ccccc2)CC1)c1ccc(CS(=O)c2ccccc2Cl)o1 (stereo unspecified)	.	3.2	2.8	.	-0.4	.	.
CC(C)C[C@@H]1COc2cc(N3CCC[C@H]3CO)ccc2S(=O)(=O)N1	.	3.3	-1.3	.	-0.8	.	.
O=[N+]([O-])c1cc([N+](=O)[O-])c(Oc2cccnc2Br)cc1NN1CCCCC1	-5.8	10.2	10.3	8.4	10.9*	5.2	4.5
Cc1ccsc1C(=O)OCC(=O)NCc1ccccc1	4.6	-5.6	2.2	6.8	-1.1	.	.
